# From ChEMBL document CHEMBL5705907 (BMC Rheumatol, 2018)
# Calls of active or inactive are those of the source. The calls are words filed in the database; no cut-off is given here.
# How the values were obtained:
# Rattus norvegicus [1] = test: Antiarthritic activity in adjuvant-induced arthritis Lewis rat model assessed as reduction in paw swelling at 5 to 10 mg/kg, po administered for 10 days and measured on day 17; format: functional; set-up: scale not given: the % may be the effect or the level left; details: dose 5-10 mg/kg, time 17 day
# In short: (§1)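 In rats with adjuvant-induced arthritis, vehicle or drug was given by oral gavage BID for 10 days (Day 7–Day 17 after immunization). Paw swelling was measured by water-displacement plethysmography every other day up to Day 17. Treatment groups were compared with vehicle by Dunnett's multiple comparison test.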
# Rattus norvegicus [2] = test: Antiarthritic activity in adjuvant-induced arthritis Lewis rat model at 3 to 10 mg/kg, po administered for 10 days and measured on day 17 by microCT-scanning analysis; format: functional, organism-based; details: dose 3-10 mg/kg, time 17.0 day
# In short: (§2)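 Lewis rats with adjuvant-induced arthritis were given vehicle or drug by oral gavage twice daily for 10 days (Day 7–Day 17 post immunization). On Day 17 they were exsanguinated by cardiac puncture under isoflurane. Left rear paws were μCT-scanned, and bone volume and density were determined in a 360 μm vertical section through the tarsal region. Groups were compared with vehicle by Dunnett's test.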
# Rattus norvegicus [3] = test: Antiarthritic activity in adjuvant-induced arthritis Lewis rat model assessed as improvement in bone erosion at 3 to 10 mg/kg, po administered for 10 days and measured on day 17 by microCT-scanning analysis; details: dose 3-10 mg/kg, time 17.0 day
# Rattus norvegicus [4] = test: Antiarthritic activity in adjuvant-induced arthritis Lewis rat model assessed as improvement in synovial hypertrophy at 3 to 10 mg/kg, po administered for 10 days and measured on day 17 by microCT-scanning analysis; details: dose 3-10 mg/kg, time 17.0 day
# Rattus norvegicus [5] = test: Antiarthritic activity in adjuvant-induced arthritis Lewis rat model assessed as improvement in synovial hypertrophy at 3 to 10 mg/kg, po administered for 10 days and measured on day 17 by microCT-scanning analysis; format: functional, organism-based; details: dose 3-10 mg/kg, time 17.0 day
# Rattus norvegicus [6] = test: Antiarthritic activity in adjuvant-induced arthritis Lewis rat model assessed as improvement in bone erosion at 3 to 10 mg/kg, po administered for 10 days and measured on day 17 by microCT-scanning analysis; format: functional, organism-based; details: dose 3-10 mg/kg, time 17.0 day
# Rattus norvegicus [7] = test: Antiarthritic activity in adjuvant-induced arthritis po dosed Lewis rat model assessed as bone destruction by measuring reduction in bone volume administered for 10 days and measured on day 17 by microCT-scanning analysis; format: functional, organism-based; details: dose 0.1-10 mg/kg, time 17.0 day; in short: as §2
# Rattus norvegicus [8] = test: Antiarthritic activity in adjuvant-induced arthritis Lewis rat model assessed as bone destruction by measuring reduction in bone volume at 10 mg/kg, po administered for 10 days and measured on day 17 by microCT-scanning analysis; format: functional; set-up: scale not given: the % may be the effect or the level left; details: time 17 day
# In short: (§3)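 Rats dosed by oral gavage twice daily (BID) with vehicle or drug for 10 days (Day 7–Day 17 post immunization). On Day 17, rats exsanguinated by cardiac puncture under isoflurane; left rear paw scanned by μCT. Bone volume and density determined in a 360 μm vertical section encompassing the tarsal region. Each group compared with vehicle by Dunnett's multiple comparison test.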
# Rattus norvegicus [9] = test: Antiarthritic activity in adjuvant-induced arthritis Lewis rat model assessed as bone destruction by measuring reduction in bone volume at 0.1 mg/kg, po administered for 10 days and measured on day 17 by microCT-scanning analysis; format: functional; set-up: scale not given: the % may be the effect or the level left; details: time 17 day; in short: as §2
# [10] = target: AMP-activated protein kinase, AMPK; test: Inhibition of AMPK (unknown origin) by TR-FRET assay; format: protein-complex assay, Homo sapiens
# [11] = Inhibition of ABL (unknown origin) by TR-FRET assay; set-up: species or system Homo sapiens
# Rattus norvegicus [12] = test: Antiarthritic activity in adjuvant-induced arthritis Lewis rat model assessed as bone destruction by measuring reduction in bone volume at 0.3 mg/kg, po administered for 10 days and measured on day 17 by microCT-scanning analysis; format: functional; set-up: scale not given: the % may be the effect or the level left; details: time 17 day; in short: as §3
# Rattus norvegicus [13] = test: Antiarthritic activity in adjuvant-induced arthritis Lewis rat model assessed as improvement in cartilage damage at 3 to 10 mg/kg, po administered for 10 days and measured on day 17 by microCT-scanning analysis; format: functional, organism-based; details: dose 3-10 mg/kg, time 17.0 day
# Rattus norvegicus [14] = test: Antiarthritic activity in adjuvant-induced arthritis Lewis rat model assessed as bone destruction by measuring reduction in bone volume at 1 mg/kg, po administered for 10 days and measured on day 17 by microCT-scanning analysis; format: functional; set-up: scale not given: the % may be the effect or the level left; details: time 17 day; in short: as §3
# Rattus norvegicus [15] = test: Antiarthritic activity in adjuvant-induced arthritis Lewis rat model assessed as bone destruction by measuring reduction in bone volume at 3 mg/kg, po administered for 10 days and measured on day 17 by microCT-scanning analysis; format: functional; set-up: scale not given: the % may be the effect or the level left; details: time 17 day; in short: as §2
# [16] = target: Cyclin-dependent kinase 11B (Homo sapiens, UniProt P21127); test: Inhibition of CDK11 (unknown origin) by TR-FRET assay
# Sequence of Cyclin-dependent kinase 11B (P21127 whole entry): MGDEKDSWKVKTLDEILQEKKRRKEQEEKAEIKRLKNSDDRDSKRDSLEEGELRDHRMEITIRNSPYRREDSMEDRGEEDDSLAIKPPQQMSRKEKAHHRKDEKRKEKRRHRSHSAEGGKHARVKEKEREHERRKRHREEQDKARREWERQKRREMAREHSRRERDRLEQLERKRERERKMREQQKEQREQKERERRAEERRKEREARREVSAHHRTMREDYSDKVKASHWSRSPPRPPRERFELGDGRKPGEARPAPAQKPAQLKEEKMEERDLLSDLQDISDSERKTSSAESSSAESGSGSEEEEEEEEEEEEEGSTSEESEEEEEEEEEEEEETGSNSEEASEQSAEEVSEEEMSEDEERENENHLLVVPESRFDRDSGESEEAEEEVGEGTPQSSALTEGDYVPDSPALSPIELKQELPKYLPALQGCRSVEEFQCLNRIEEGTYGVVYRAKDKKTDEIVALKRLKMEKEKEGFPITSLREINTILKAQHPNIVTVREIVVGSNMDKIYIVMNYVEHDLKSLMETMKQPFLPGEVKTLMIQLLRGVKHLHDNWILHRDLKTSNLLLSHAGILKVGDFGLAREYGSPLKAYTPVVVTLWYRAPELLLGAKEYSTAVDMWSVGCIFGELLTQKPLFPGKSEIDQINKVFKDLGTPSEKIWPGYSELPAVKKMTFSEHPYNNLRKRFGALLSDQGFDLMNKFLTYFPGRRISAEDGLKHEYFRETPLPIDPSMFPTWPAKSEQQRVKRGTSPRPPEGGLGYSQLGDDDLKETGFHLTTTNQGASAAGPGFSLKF
# Rattus norvegicus [17] = test: Antiarthritic activity in adjuvant-induced arthritis Lewis rat model assessed as improvement in cartilage damage at 3 to 10 mg/kg, po administered for 10 days and measured on day 17 by microCT-scanning analysis; details: dose 3-10 mg/kg, time 17.0 day
# Blood = test: Ex-vivo inhibition of JAK1 in human blood assessed as reduction in IL-6-induced STAT3 phosphorylation at 36 mg/kg, po measured after 12 hrs; format: functional, organism-based
# In short: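 Blood was drawn into sodium heparin tubes at 0, 1, 6 and 12 h after an oral dose. It was stimulated with recombinant human IL-6 (400 ng/ml) for 10 min at 37°C and surface-stained for CD14/CD3 on ice. Samples were lysed/fixed, frozen at −70°C, permeabilized, and stained for pSTAT3 for flow cytometry. Percent inhibition used geometric means of induced minus baseline pSTAT relative to pre-dose.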
# Rattus norvegicus [18] = test: Antiarthritic activity in adjuvant-induced arthritis Lewis rat model assessed as reduction in paw swelling administered for 10 days and measured on day 17; format: functional, organism-based; details: time 17.0 day; in short: as §1
SMILES,Activity (Rattus norvegicus [1]) [%],Activity (Rattus norvegicus [2]),Activity (Rattus norvegicus [3]),Activity (Rattus norvegicus [4]),Activity (Rattus norvegicus [5]),Activity (Rattus norvegicus [6]),Activity (Rattus norvegicus [7]),Activity (Rattus norvegicus [8]) [%],Activity (Rattus norvegicus [9]) [%],IC50 [10] [µM],IC50 [11] [µM],Activity (Rattus norvegicus [12]) [%],Activity (Rattus norvegicus [13]),Activity (Rattus norvegicus [14]) [%],Activity (Rattus norvegicus [15]) [%],IC50 [16] [µM],Activity (Rattus norvegicus [17]),inhibition (Blood),Activity (Rattus norvegicus [18])
C[C@@H]1CCN(C(=O)CC#N)C[C@@H]1N(C)c1ncnc2[nH]ccc12 [TOFACITINIB],>60,Active,,,,,,,,,,,,,,,,,
CC[C@@H]1CN(C(=O)NCC(F)(F)F)C[C@@H]1c1cnc2cnc3[nH]ccc3n12 [UPADACITINIB],>60,,Active,Active,Active,Active,Dose-Dependent Effect,89,26,> 4.5,> 10,16,Active,63,96,> 10,Active,Active,Active
